{"source": "ChEMBL document CHEMBL5303300", "about": "“EUbOPEN Chemogenomics Library - Multiplex” (2023)", "tested_on": "HEK-293T", "assay": "Multiplex assay against HEK293T", "format": "toxicity, cell-based", "conditions": "human, number of replicates 2", "procedure,_shortened": "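On a CQ1 microscope at 37°C and 5% CO2, live cells were imaged after compound addition. They had been stained at seeding with Hoechst33342, BioTracker Green Microtubule Cytoskeleton Dye, MitoTracker Red and Annexin V Alexa Fluor 680. CellPathfinder machine-learning gating assigned cells to Hoechst high-intensity objects or normal cells, normal cells to healthy, pyknosed or fragmented nuclei, and pyknosed cells to mitotic or apoptotic. Tubulin, mitochondrial-mass and membrane-permeability phenotypes are per cents of healthy-nucleus cells.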", "key": {"[1]": {"conditions": "12 h, 1 µM, compound concentration 1 uM"}, "[2]": {"conditions": "12 h, 10 µM, compound concentration 10 uM"}, "[3]": {"conditions": "24 h, 1 µM, compound concentration 1 uM"}, "[4]": {"conditions": "24 h, 10 µM, compound concentration 10 uM"}, "[5]": {"conditions": "48 h, 1 µM, compound concentration 1 uM"}, "[6]": {"conditions": "48 h, 10 µM, compound concentration 10 uM"}}, "note": "Several values for one entry are separate records, joined by “and”; a condition that tells them apart may be missing. Equal values may be shown once.", "data": [{"smiles": "C=CC(=O)Nc1ccc2[nH]c(=O)n(C3CCN(Cc4ccc(-c5ccc6c(c5)NC(=O)CO6)cc4)CC3)c2c1", "note": "[RL2578]", "values": [{"measurement": "Population Apoptotic (%)", "setting": "[1]", "value": "38% and 52%"}, {"measurement": "Population Fragmented Nuclei (%)", "setting": "[1]", "value": 3, "unit": "%"}, {"measurement": "Population Healthy Nuclei (%)", "setting": "[1]", "value": 85, "unit": "%"}, {"measurement": "Population Hoechst High Intensity Objects (%)", "setting": "[1]", "value": "8% and 6%"}, {"measurement": "Population Membrane Permeable-Phenotype (%)", "setting": "[1]", "value": "4% and 5%"}, {"measurement": "Population Mitochondria Different-Phenotype (%)", "setting": "[1]", "value": 17, "unit": "%"}, {"measurement": "Population Mitotic Cells (%)", "setting": "[1]", "value": "61% and 47%"}, {"measurement": "Population Normal (%)", "setting": "[1]", "value": "91% and 93%"}, {"measurement": "Population Pyknosed Nuclei (%)", "setting": "[1]", "value": "10% and 11%"}, {"measurement": "Population Tubulin-Different-Phenotype (%)", "setting": "[1]", "value": "66% and 57%"}, {"measurement": "Total Cell Count", "setting": "[1]", "value": "749 and 364"}, {"measurement": "Population Apoptotic (%)", "setting": "[2]", "value": "39% and 60%"}, {"measurement": "Population Fragmented Nuclei (%)", "setting": "[2]", "value": "2% and 1%"}, {"measurement": "Population Healthy Nuclei (%)", "setting": "[2]", "value": "92% and 89%"}, {"measurement": "Population Hoechst High Intensity Objects (%)", "setting": "[2]", "value": "6% and 10%"}, {"measurement": "Population Membrane Permeable-Phenotype (%)", "setting": "[2]", "value": "10% and 6%"}, {"measurement": "Population Mitochondria Different-Phenotype (%)", "setting": "[2]", "value": 39, "unit": "%"}, {"measurement": "Population Mitotic Cells (%)", "setting": "[2]", "value": "60% and 40%"}, {"measurement": "Population Normal (%)", "setting": "[2]", "value": "93% and 89%"}, {"measurement": "Population Pyknosed Nuclei (%)", "setting": "[2]", "value": "4% and 8%"}, {"measurement": "Population Tubulin-Different-Phenotype (%)", "setting": "[2]", "value": "97% and 96%"}, {"measurement": "Total Cell Count", "setting": "[2]", "value": "579 and 597"}, {"measurement": "Population Apoptotic (%)", "setting": "[3]", "value": "44% and 59%"}, {"measurement": "Population Fragmented Nuclei (%)", "setting": "[3]", "value": "6% and 4%"}, {"measurement": "Population Healthy Nuclei (%)", "setting": "[3]", "value": "86% and 88%"}, {"measurement": "Population Hoechst High Intensity Objects (%)", "setting": "[3]", "value": 4, "unit": "%"}, {"measurement": "Population Membrane Permeable-Phenotype (%)", "setting": "[3]", "value": "4% and 3%"}, {"measurement": "Population Mitochondria Different-Phenotype (%)", "setting": "[3]", "value": "7% and 9%"}, {"measurement": "Population Mitotic Cells (%)", "setting": "[3]", "value": "56% and 40%"}, {"measurement": "Population Normal (%)", "setting": "[3]", "value": 95, "unit": "%"}, {"measurement": "Population Pyknosed Nuclei (%)", "setting": "[3]", "value": "6% and 7%"}, {"measurement": "Population Tubulin-Different-Phenotype (%)", "setting": "[3]", "value": "42% and 38%"}, {"measurement": "Total Cell Count", "setting": "[3]", "value": "1138 and 534"}, {"measurement": "Population Apoptotic (%)", "setting": "[4]", "value": "53% and 81%"}, {"measurement": "Population Fragmented Nuclei (%)", "setting": "[4]", "value": "3% and 4%"}, {"measurement": "Population Healthy Nuclei (%)", "setting": "[4]", "value": "93% and 90%"}, {"measurement": "Population Hoechst High Intensity Objects (%)", "setting": "[4]", "value": "8% and 9%"}, {"measurement": "Population Membrane Permeable-Phenotype (%)", "setting": "[4]", "value": "5% and 2%"}, {"measurement": "Population Mitochondria Different-Phenotype (%)", "setting": "[4]", "value": "35% and 46%"}, {"measurement": "Population Mitotic Cells (%)", "setting": "[4]", "value": "46% and 18%"}, {"measurement": "Population Normal (%)", "setting": "[4]", "value": "91% and 90%"}, {"measurement": "Population Pyknosed Nuclei (%)", "setting": "[4]", "value": "2% and 4%"}, {"measurement": "Population Tubulin-Different-Phenotype (%)", "setting": "[4]", "value": "90% and 94%"}, {"measurement": "Total Cell Count", "setting": "[4]", "value": "626 and 621"}, {"measurement": "Population Apoptotic (%)", "setting": "[5]", "value": "16% and 19%"}, {"measurement": "Population Fragmented Nuclei (%)", "setting": "[5]", "value": "15% and 13%"}, {"measurement": "Population Healthy Nuclei (%)", "setting": "[5]", "value": "81% and 82%"}, {"measurement": "Population Hoechst High Intensity Objects (%)", "setting": "[5]", "value": "8% and 7%"}, {"measurement": "Population Membrane Permeable-Phenotype (%)", "setting": "[5]", "value": "6% and 4%"}, {"measurement": "Population Mitochondria Different-Phenotype (%)", "setting": "[5]", "value": "0% and 2%"}, {"measurement": "Population Mitotic Cells (%)", "setting": "[5]", "value": "83% and 80%"}, {"measurement": "Population Normal (%)", "setting": "[5]", "value": "91% and 92%"}, {"measurement": "Population Pyknosed Nuclei (%)", "setting": "[5]", "value": "2% and 3%"}, {"measurement": "Population Tubulin-Different-Phenotype (%)", "setting": "[5]", "value": "18% and 21%"}, {"measurement": "Total Cell Count", "setting": "[5]", "value": "2736 and 1194"}, {"measurement": "Population Apoptotic (%)", "setting": "[6]", "value": "32% and 60%"}, {"measurement": "Population Fragmented Nuclei (%)", "setting": "[6]", "value": "11% and 7%"}, {"measurement": "Population Healthy Nuclei (%)", "setting": "[6]", "value": "84% and 86%"}, {"measurement": "Population Hoechst High Intensity Objects (%)", "setting": "[6]", "value": 13, "unit": "%"}, {"measurement": "Population Membrane Permeable-Phenotype (%)", "setting": "[6]", "value": "3% and 1%"}, {"measurement": "Population Mitochondria Different-Phenotype (%)", "setting": "[6]", "value": "15% and 25%"}, {"measurement": "Population Mitotic Cells (%)", "setting": "[6]", "value": "67% and 40%"}, {"measurement": "Population Normal (%)", "setting": "[6]", "value": 86, "unit": "%"}, {"measurement": "Population Pyknosed Nuclei (%)", "setting": "[6]", "value": "4% and 6%"}, {"measurement": "Population Tubulin-Different-Phenotype (%)", "setting": "[6]", "value": "71% and 82%"}, {"measurement": "Total Cell Count", "setting": "[6]", "value": "795 and 718"}]}]}
